# HSP90 inh: blocks HSP90-mediated luciferase refolding in reticulocyte lysate; Rabbit reticulocyte lysate, luciferase refolding luminescence, 3 h; 0.91% of 290,000 active; inhibition, % at 5.6 µM;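 active = inhibition above the screen-wide mean plus 3 SD, computed separately per campaign, cut at about 16% in these data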;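 also: inhibitors lower the luminescence because luciferase stays unfolded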
# HCV core dimer: blocks dimerization of HCV core protein; inhibition, % at 5 µM; AID 1899; 0.33% of 300,000 active; TR-FRET GST/Flag-core106 dimerization, 1536-well;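 active = inhibition above the mean of all tested compounds plus 3 SD, set per screening campaign, cut at about 45% in these data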
#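 assay system = GST-tagged and Flag-tagged HCV core protein residues 1-106 | controls = unlabelled core106 and no-GST-core106 wells | incubation = compound-protein-antibody incubation 4 h at 22.5 °C | probe or stimulus = Eu donor and XL665 acceptor anti-tag antibodies | read-out = % inhibition based on acceptor/donor emission ratio | signal = TR-FRET 671 and 617 nm emission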
# FID counter: displaces DNA intercalator in HCV helicase counter-screen. inhibition, % at 7.9 µM. DNA fluorescent intercalator displacement, fluorescence. 0.17% of 290,000 active. AID 1845; in the data active = inhibition above about 37%;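 also: higher means more ethidium bromide displaced from hairpin DNA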
# HSF1 activator: increases HSF-1 driven luciferase reporter signal; NIH3T3-HGL HSF-1 luciferase reporter, MG132, 8 h; 100% = twice DMSO control signal; activation, % at 9 µM; 1.7% of 300,000 active; AID 504408;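 active = mean replicate activation of at least 50% with a set share of replicates each reaching 50%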
# HCV NS3 hel inh: HCV NS3 helicase inhibition; NS3 helicase DNA unwinding, Cy5 molecular beacon fluorescence; inhibition, % at 10.9 µM; 0.56% of 290,000 active; AID 1800;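 active = inhibition above the mean of all tested compounds plus 3 SD, set per campaign, cut at about 35% in these data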
#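 assay system = NS3 helicase fragment of HCV | buffer or medium = MOPS pH 6.5, MgCl2, DTT, Tween20, BSA | timing = 60 min unwinding reaction at 25 °C after ATP addition | signal = Cy5 beacon fluorescence read at start and 1 h | read-out basis = % inhibition of unwinding | control set = low DMSO, high thioflavine S at 110 µM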
# HSF1 inh: HSF1 inhibition; activity change, negative = inhibition, % at 7.5 µM (by protocol); 0.77% of 300,000 active; NIH3T3-HGL HSE-luciferase, MG132-induced, luminescence 8 h; active compounds read low; AID 2098;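 active = more than half of replicate wells show activity change below -50%, luminescence cut by over half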;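 also: luciferase reports HSF-1 transcriptional activity via heat shock element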
# Numbers stand for hits; - = inactive; . = no result shown. Rows were chosen to be rich in hits. Some 3.9% of all compounds tested hit in one or more screens of this group.
SMILES,HSP90 inh,HCV core dimer,FID counter,HSF1 activator,HCV NS3 hel inh,HSF1 inh
CN(CCC#N)c1ccc(/C=C(\C#N)c2ccccn2)cc1,-,-,-,-,-,-
CCc1nccn1C(=O)c1cnn2c(C(F)F)cc(-c3ccccc3)nc12,-,-,-,-,-,-88.2
CC1CCCC(NC(=S)NC(=O)c2ccccc2Br)C1C (stereo unspecified),-,-,-,-,-,-
Cc1cccc(N2CCN(Cc3nc(-c4ccccc4Cl)oc3C)CC2)n1,-,-,-,-,-,-60
COc1ccc(OC)c(C(C)NC=O)c1 (stereo unspecified),-,-,-,-,-,-
COc1ccc(N2C(=O)N(Cc3ccc(C)cc3)c3ccccc3S2(=O)=O)cc1,27,-,-,-,-,-
Cc1cccc(N(CC(=O)Nc2ccccc2-c2ccccc2)S(=O)(=O)c2ccccc2)c1C,-,-,-,53,-,-
Cc1cccc(-c2n[nH]c(=S)n2/N=C/c2ccc(C)o2)c1,-,-,-,-,-,-
O=C(CNC(=O)c1ccco1)Nc1ccc2c(c1)OCCO2,.,-,.,-,.,-67
O=C(NCCCn1ccnc1)c1ccc(Br)o1,-,-,-,-,-,-
CCOc1ccc(-c2cc(C(=O)N3CCN(C)CC3)c3ccccc3n2)cc1,-,-,-,-,-,-
COc1cc(OC)cc(C(=O)NNc2nc3cc4c(cc3s2)OCO4)c1,-,-,-,-,-,-
CC(C)c1ccc(C(=O)N2CCCN(C(=O)c3ccc(C(C)C)cc3)CC2)cc1,-,-,-,-,-,-
O=Cc1cccn1-c1ccc2ccccc2c1,-,-,-,-,-,-
CCc1ccc(OCC(=O)Nc2ccc(-c3nc4ccccc4o3)c(O)c2)cc1,-,-,-,-,-,-
CCOc1ccc2nc(N(Cc3ccccc3)C(=O)CCNC(C)=O)sc2c1,-,.,-,57,-,-
O=C(NCc1cccs1)c1ccccc1[N+](=O)[O-],-,-,-,-,-,-70
CCN1C(=O)c2cccc3c(S(=O)(=O)Nc4ncccc4C)ccc1c23,-,-,-,89,-,-
Nc1ccc[n+](CC(=O)c2ccccc2)c1,-,-,-,-,-,-
COc1ccccc1-c1cc(C(=O)N2CCCC2)no1,-,-,-,-,-,-
CCOC(=O)c1ccc(OS(=O)(=O)c2ccccc2)c(OC)c1,-,-,-,63,-,-
CCOc1cccc(=O)c2c(C)n(Cc3ccccc3)c(C)c12,-,50,-,-,-,-
Cc1oc(-c2ccc(F)cc2)cc1-c1nn2c(-c3ccoc3C)nnc2s1,.,91,.,-,.,-
Cn1nc(C(=O)Nc2ccc(S(=O)(=O)Nc3ncccn3)cc2)ccc1=O,-,-,-,-,-,-
Cc1ccc(S(=O)(=O)Nc2nc3n(n2)C(c2ccc(Cl)cc2)CC(=O)N3)cc1 (stereo unspecified),-,-,-,-,-,-
SMILES,HSP90 inh,HCV core dimer,FID counter,HSF1 activator,HCV NS3 hel inh,HSF1 inh
Cc1oc2cc(OCC(=O)O)ccc2c(=O)c1Oc1ccccc1,-,-,-,-,-,-
COc1ccc(OC)c(N(CC(=O)N2CCC(C)CC2)S(=O)(=O)c2ccc(OC)c(OC)c2)c1,-,-,-,-,-,-
O=C(/C=C/c1ccc(Br)o1)Nc1nccs1,-,-,-,83,-,-
CCOC(=O)N1CCN(C(=O)c2cc(-c3ccc(OCC)cc3)nc3ccccc23)CC1,-,-,-,79,-,-
Cc1oc(=O)c(NC(=O)c2ccccc2)cc1C(=O)c1ccccc1,-,-,-,121,-,-
Cc1cc(N2CCN(c3ccc(F)cc3)CC2)nc2cc(O)ccc12,-,-,-,-,-,-55
CC(NC(=O)COc1ccc(S(=O)(=O)N2CCCC2)cc1)c1ccccc1 (stereo unspecified),-,-,-,-,-,-
CCOc1ccc(C(=O)N2CCCC2)cc1,-,-,-,-,-,-
CC1(C)CC(CCN)(Cc2ccccc2Cl)CCO1 (stereo unspecified),-,-,-,60,-,-
Clc1cccc(-c2nc(NCCCN3CCOCC3)c3ccccc3n2)c1,-,-,37,-,-,-
COc1cc(/C=C/C(=O)N2CCOCC2)ccc1OCc1ccccc1,-,-,-,75,-,-
O=C(Oc1ccc(NC2=NS(=O)(=O)c3ccccc32)cc1)c1cccnc1,-,-,-,52,-,-
COC(=O)c1ccc2c(=O)n(Cc3ccc(C(=O)NCCCN4CCC(C)CC4)cc3)c(=S)[nH]c2c1,-,-,-,-,-,-
CCOC(=O)c1[nH]c(C)c(C(=O)NCCC2=CCCCC2)c1C,-,-,-,61,-,-
CN(C)c1ncc(C2=C(Cl)C(=O)C(N3CCCC3)=C(Cl)C2=O)s1,-,84,-,-,-,-
COc1ccc(C(=O)Nc2nc3cc4c(cc3s2)OCCO4)c(OC)c1,-,-,-,-,-,-61.2
Cc1cc(C)cc(NC(=O)CSc2nc3ccncc3[nH]2)c1,-,-,-,-,-,-
O=S(=O)(Nc1ccc(O)cc1)c1cccc2cccnc12,-,-,-,-,-,-
O=C1c2ccccc2NC(c2ccccc2F)N1NS(=O)(=O)c1ccccc1 (stereo unspecified),-,-,-,-,-,-
Cc1ccc(C)c(N2CCN(CCN3CCCCC3)CC2)c1,-,-,-,-,-,-57
Cc1ccc(NC(=O)C(=O)NNC(=O)c2ccccc2C)cc1Cl,-,-,-,-,-,-
Cc1cccc(C(=O)OCC(=O)N(C)c2ccccc2)c1C,-,-,-,-,-,-
CC1CCN(C(=O)Nc2ccc3nsnc3c2)CC1,-,-,-,57,-,-
CCCn1nc([N+](=O)[O-])c(C(C#N)c2nc3ccccc3o2)c(Cl)c1=O (stereo unspecified),-,-,-,97,-,-
CCCC(=O)O/N=C(\c1ccccc1)c1ccncc1,-,-,-,57,-,-
SMILES,HSP90 inh,HCV core dimer,FID counter,HSF1 activator,HCV NS3 hel inh,HSF1 inh
Cc1cccc(NC2=Nc3ccccc3N3C2=Nc2c(c(C)nn2-c2ccccc2)C3c2ccc(O)c(O)c2)c1 (stereo unspecified),-,46,-,-,-,-
O=C(CCS(=O)(=O)c1ccccc1)N(CCCN1CCOCC1)c1nc2c(F)cccc2s1,.,-,.,161,.,-
CCC(Oc1ccccc1)C(=O)Nc1ccccn1 (stereo unspecified),-,-,-,-,-,-
CCN(CC)CC(=O)Nc1cc(N(C)C)nc2ccccc12,-,-,49.4,-,-,-
N#CCSc1nc2ccccc2c2nc3ccccc3n12,-,-,-,68,-,-
CCC1COCCS(=O)(=O)N1Cc1ccccc1F (stereo unspecified),-,-,-,-,-,-
C=CCC1(C(=O)NCCO)CCN(C(=O)OC(C)(C)C)CC1,-,-,-,-,-,-84

# Screens: PubChem BioAssay, several laboratories
